In article PMC9292875 (British Journal of Clinical Pharmacology, 2021):
“And” between values parts separate entries of the source, which are not always exact repeats. Equal values may be shown once.

What was measured:
patients = conditions: available clinical data; cited from earlier work
[1] = tested on: patients with advanced solid malignancies; assay: Categorical evaluation of QTc, PR and QRS intervals; assay type: in vivo, human; conditions: of 180 patients
In short: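 Patients received single twice-daily-regimen doses of 80–800 mg, either continuous or intermittent. A 12-lead digital ECG was recorded after at least 10 min semi-supine rest. Triplicate tracings were taken about 5 min apart at each time point and averaged, then read centrally. Thresholds were QTc ≥450, ≥480 and ≥500 ms; ΔQTc ≥30 and ≥60 ms; PR ≥200 ms; and QRS ≥110 ms.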

[2] = tested on: patients with advanced solid malignancies; assay: Exploratory graphical analysis of model assumptions; assay type: in vivo, human
In short: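 Before modelling, first-dose paired data were plotted to check four assumptions: no drug effect on heart rate; a suitable HR correction (RR versus uncorrected QT, QTcF and QTcB); no hysteresis (mean ΔQTcF against concentration, joined in time order per dose); and linearity (loess smooth, linear regression, binned means). Sampling was at baseline, 1, 2, 6 and 24 h (escalation/expansion) or at baseline, 2 and 4–6 h (mutation cohorts).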

[3] = Plasma pharmacokinetics of capivasertib; assay type: in vivo, human
[4] = tested on: patients with advanced solid malignancies; assay type: in vivo, human; conditions: linear mixed-effects model parameter estimate
In short: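 The model was a prespecified linear mixed-effects structure for placebo-free oncology trials. It regressed baseline-adjusted QTcF on plasma concentration, with random intercept and slope, plus a fixed effect for baseline QTcF centred on the overall baseline mean. Fitting used restricted maximum likelihood, assuming normal random effects and residuals. Only first-dose data were used (503 time-matched points, 180 patients). Fit was checked with goodness-of-fit plots.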

## NC1(C(=O)N[C@@H](CCO)c2ccc(Cl)cc2)CCN(c2ncnc3[nH]ccc23)CC1 [capivasertib, 4‐amino‐N‐[(1S)‐1‐(4‐chlorophenyl)‐3‐hydroxypropyl]‐1‐(7H‐pyrrolo[2,3‐d]pyrimidin‐4‐yl)piperidine‐4‐carboxamide]
patients
  Reports of serious cardiac events or ECG changes: no reports of sudden death, torsades de pointes, seizures or electrocardiogram (ECG) changes that were considered serious
[1]; doses from 80 mg to 800 mg
  Patients with QRS ≥ 110 ms: 5.0%
[1]; single doses 80-800 mg
  Patients with QTcF ≥ 480 ms: No patients
  Patients with ΔQTcF ≥ 60 ms: No patients
[2]; after administration of first dose
  Time to maximum ΔQTcF: ≤ 2 h
[2]; after first dose, small decrease at 1 hour, not dose-dependent
  ΔHR (change in heart rate): ≤ 10 beats per minute
[2]; in vivo
  Time delay between concentration and ΔQTcF (hysteresis plots): No evidence of a time‐delay
[3]; 4 days on/3 days off intermittent schedule
  Drug accumulation: less than twofold
[3]; after first dose
  Time at which Cmax was reached after dosing: approximately 2 hours
[4]
  ɛ Residual variability: 6.452 ms
  η0 Random effect for intercept: 5.350 ms
  θ0 Intercept: -0.269 ms
  θ1 Slope of capivasertib concentration vs ΔQTcF: 0.003 ms/(ng/mL) and 0.00337 ms/(ng/mL)
  θ2 Impact of baseline QTcF on ΔQTcF: −0.119
